Assay results: ChEMBL document CHEMBL3046353, “Synthesis and fungicidal activity of some 5-membered heterocyclic derivatives containing benzimidazoles” (1993)
Calls of active or inactive are those of the source. The rule behind the calls is not given here.

Tests used:
Echinochloa crus-galli [1] = assay: Post-emergence herbicidal activity against Echinochloa crus-galli (barnyard grass); format: functional, organism-based
Abutilon theophrasti [2] = assay: Pre-emergence herbicidal activity against Abutilon theophrasti (velvetleaf); format: functional, organism-based
Convolvulaceae [3] = assay: Pre-emergence herbicidal activity against Convolvulaceae (morning glory family); format: functional, organism-based
Echinochloa crus-galli [4] = assay: Herbicidal activity against Echinochloa crus-galli (barnyard grass) under paddy conditions; format: functional, organism-based
Convolvulaceae [5] = assay: Herbicidal activity against Convolvulaceae (morning glory family) under paddy conditions; format: functional, organism-based
Avena sativa [6] = assay: Herbicidal activity against Avena sativa under paddy conditions; format: functional, organism-based
Sagittaria latifolia [7] = assay: Pre-emergence herbicidal activity against Sagittaria latifolia (broadleaf arrowhead); format: functional, organism-based
Schoenoplectus acutus [8] = assay: Herbicidal activity against Schoenoplectus acutus (hardstem bulrush) under paddy conditions; format: functional, organism-based
Avena sativa [9] = assay: Post-emergence herbicidal activity against Avena sativa; format: functional, organism-based
Oryza sativa [10] = assay: Herbicidal activity against Oryza sativa (rice) under paddy conditions; format: functional, organism-based
Convolvulaceae [11] = assay: Post-emergence herbicidal activity against Convolvulaceae (morning glory family); format: functional, organism-based
Avena sativa [12] = assay: Pre-emergence herbicidal activity against Avena sativa; format: functional, organism-based
Echinochloa crus-galli [13] = assay: Pre-emergence herbicidal activity against Echinochloa crus-galli (barnyard grass); format: functional, organism-based
Schoenoplectus acutus [14] = assay: Pre-emergence herbicidal activity against Schoenoplectus acutus (hardstem bulrush); format: functional, organism-based
Rhizoctonia solani = assay: Fungicidal activity against Rhizoctonia solani at 500 ppm after 7 days by poisoned food technique; format: functional; conditions: 168 h, read-out: GI
How it was run: (§1)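 Cultures kept on potato dextrose agar. Each compound, dissolved in acetone, was added to potato dextrose agar at a final 500 ppm (w/v) (poisoned food technique). A disc cut from the periphery of a seven-day-old culture was inoculated onto each set. Control sets held potato dextrose agar only. The read-out is percentage inhibition of fungal growth relative to control.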

Spodoptera litura = assay: Insecticidal activity against Spodoptera litura; format: functional, organism-based
Oryza sativa [15] = assay: Pre-emergence herbicidal activity against Oryza sativa (rice); format: functional, organism-based
Helminthosporium = assay: Fungicidal activity against Helminthosporium oryzae at 500 ppm after 7 days by poisoned food technique; format: functional; conditions: 168 h, read-out: GI; how it was run: as §1
Culex pipiens pallens = assay: Insecticidal activity against Culex pipiens pallens (mosquito) at 3 to 5 ppm; format: functional, organism-based
Abutilon theophrasti [16] = assay: Post-emergence herbicidal activity against Abutilon theophrasti (velvetleaf); format: functional, organism-based
Oryza sativa [17] = assay: Post-emergence herbicidal activity against Oryza sativa (rice); format: functional, organism-based
Musca domestica = assay: Insecticidal activity against Musca domestica (house fly); format: functional, organism-based
Schoenoplectus acutus [18] = assay: Post-emergence herbicidal activity against Schoenoplectus acutus (hardstem bulrush); format: functional, organism-based
Sagittaria latifolia [19] = assay: Post-emergence herbicidal activity against Sagittaria latifolia (broadleaf arrowhead); format: functional, organism-based
Tetranychus cinnabarinus = assay: Insecticidal activity against Tetranychus cinnabarinus (carmine spider mite); format: functional, organism-based
Sagittaria latifolia [20] = assay: Herbicidal activity against Sagittaria latifolia (broadleaf arrowhead) under paddy conditions; format: functional, organism-based

| SMILES | Activity (Echinochloa crus-galli [1]) | Activity (Abutilon theophrasti [2]) | Activity (Convolvulaceae [3]) | Activity (Echinochloa crus-galli [4]) | Activity (Convolvulaceae [5]) | Activity (Avena sativa [6]) | Activity (Sagittaria latifolia [7]) | Activity (Schoenoplectus acutus [8]) | Activity (Avena sativa [9]) | Activity (Oryza sativa [10]) | Activity (Convolvulaceae [11]) | Activity (Avena sativa [12]) | Activity (Echinochloa crus-galli [13]) | Activity (Schoenoplectus acutus [14]) | inhibition of growth at 500 ppm (Rhizoctonia solani) [%] | Activity (Spodoptera litura) | Activity (Oryza sativa [15]) | inhibition of growth at 500 ppm (Helminthosporium) [%] | Activity (Culex pipiens pallens) | Activity (Abutilon theophrasti [16]) | other results |
| --- | --- | --- | --- | --- | --- | --- | --- | --- | --- | --- | --- | --- | --- | --- | --- | --- | --- | --- | --- | --- | --- |
| Cc1ccc2[nH]c(CSc3nnc(-c4cccc(Cl)c4)n3N)nc2c1 | inactive | inactive | inactive | inactive | inactive | inactive | inactive | inactive | inactive | inactive | inactive | inactive | inactive | inactive | 71.2 | inactive | inactive | 82.5 | Active | inactive | Activity (Oryza sativa [17]): inactive; Activity (Musca domestica): inactive; Activity (Schoenoplectus acutus [18]): inactive; Activity (Sagittaria latifolia [19]): inactive; Activity (Tetranychus cinnabarinus): inactive; Activity (Sagittaria latifolia [20]): inactive |
| Clc1cccc(-c2nnc(SCc3nc4ccccc4[nH]3)s2)c1 | inactive | inactive | inactive | inactive | inactive | inactive | inactive | inactive | inactive | inactive | inactive | inactive | inactive | inactive | 89.5 | inactive | inactive | 91.2 | Active | inactive | Activity (Oryza sativa [17]): inactive; Activity (Musca domestica): inactive; Activity (Schoenoplectus acutus [18]): inactive; Activity (Sagittaria latifolia [19]): inactive; Activity (Tetranychus cinnabarinus): inactive; Activity (Sagittaria latifolia [20]): inactive |
| Clc1cccc(-c2nnc(SCc3nc4ccccc4[nH]3)o2)c1 | inactive | inactive | inactive | inactive | inactive | inactive | inactive | inactive | inactive | inactive | inactive | inactive | inactive | inactive | 69.4 | inactive | inactive | 89.7 | Active | inactive | Activity (Oryza sativa [17]): inactive; Activity (Musca domestica): inactive; Activity (Schoenoplectus acutus [18]): inactive; Activity (Sagittaria latifolia [19]): inactive; Activity (Tetranychus cinnabarinus): inactive; Activity (Sagittaria latifolia [20]): inactive |
| Cc1ccc2[nH]c(CSc3nc4ccccc4[nH]3)nc2c1 | inactive | inactive | inactive | inactive | inactive | inactive | inactive | inactive | inactive | inactive | inactive | inactive | inactive | inactive | 61.3 | inactive | inactive | 81.3 | Active | inactive | Activity (Oryza sativa [17]): inactive; Activity (Musca domestica): inactive; Activity (Schoenoplectus acutus [18]): inactive; Activity (Sagittaria latifolia [19]): inactive; Activity (Tetranychus cinnabarinus): inactive; Activity (Sagittaria latifolia [20]): inactive |
| c1ccc(-c2nnc(SCc3nc4ccccc4[nH]3)s2)cc1 | inactive | inactive | inactive | inactive | inactive | inactive | inactive | inactive | inactive | inactive | inactive | inactive | inactive | inactive | 69.8 | inactive | inactive | 74.3 | Active | inactive | Activity (Oryza sativa [17]): inactive; Activity (Musca domestica): inactive; Activity (Schoenoplectus acutus [18]): inactive; Activity (Sagittaria latifolia [19]): inactive; Activity (Tetranychus cinnabarinus): inactive; Activity (Sagittaria latifolia [20]): inactive |
| c1ccc2[nH]c(CSc3nnc(-c4ccncc4)s3)nc2c1 | inactive | inactive | inactive | inactive | inactive | inactive | inactive | inactive | inactive | inactive | inactive | inactive | inactive | inactive | 21.3 | inactive | inactive | 54.5 | Active | inactive | Activity (Oryza sativa [17]): inactive; Activity (Musca domestica): inactive; Activity (Schoenoplectus acutus [18]): inactive; Activity (Sagittaria latifolia [19]): inactive; Activity (Tetranychus cinnabarinus): inactive; Activity (Sagittaria latifolia [20]): inactive |
| Nn1c(SCc2nc3ccccc3[nH]2)nnc1-c1cccc(Cl)c1 | inactive | inactive | inactive | inactive | inactive | inactive | inactive | inactive | inactive | inactive | inactive | inactive | inactive | inactive | 61.2 | inactive | inactive | 89.3 | Active | inactive | Activity (Oryza sativa [17]): inactive; Activity (Musca domestica): inactive; Activity (Schoenoplectus acutus [18]): inactive; Activity (Sagittaria latifolia [19]): inactive; Activity (Tetranychus cinnabarinus): inactive; Activity (Sagittaria latifolia [20]): inactive |
| c1ccc2[nH]c(CSc3nnc(-c4ccncc4)o3)nc2c1 | inactive | inactive | inactive | inactive | inactive | inactive | inactive | inactive | inactive | inactive | inactive | inactive | inactive | inactive | 32 | inactive | inactive | 49.8 | Active | inactive | Activity (Oryza sativa [17]): inactive; Activity (Musca domestica): inactive; Activity (Schoenoplectus acutus [18]): inactive; Activity (Sagittaria latifolia [19]): inactive; Activity (Tetranychus cinnabarinus): inactive; Activity (Sagittaria latifolia [20]): inactive |
| Nn1c(SCc2nc3ccccc3[nH]2)nnc1-c1ccccc1Cl | inactive | inactive | inactive | inactive | inactive | inactive | inactive | inactive | inactive | inactive | inactive | inactive | inactive | inactive | 39.8 | inactive | inactive | 52.3 | Active | inactive | Activity (Oryza sativa [17]): inactive; Activity (Musca domestica): inactive; Activity (Schoenoplectus acutus [18]): inactive; Activity (Sagittaria latifolia [19]): inactive; Activity (Tetranychus cinnabarinus): inactive; Activity (Sagittaria latifolia [20]): inactive |
